Data from ChEMBL document CHEMBL3864121, “Development of ebsulfur analogues as potent antibacterials against methicillin-resistant Staphylococcus aureus” (Bioorg Med Chem, 2016).
≈ marks a conversion by molar mass, not a printed value. Calls of active or inactive are those of the source. No cut-off for these calls is given here.

Legend:
Type in all cases: functional
[1] = tested on: Escherichia coli; assay: Antibacterial activity against Escherichia coli MC1061 measured after overnight incubation by broth double-dilution method
Outline: (§1)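 MIC by broth double-dilution in liquid Mueller-Hinton medium. Values are reported in µg/mL.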

[2] = tested on: Staphylococcus aureus; assay: Antibacterial activity against methicillin-resistant Staphylococcus aureus NRS77 measured after overnight incubation by broth double-dilution method; outline: as §1
[3] = tested on: Staphylococcus aureus; assay: Antibacterial activity against methicillin-resistant Staphylococcus aureus S17 measured after overnight incubation by broth double-dilution method; outline: as §1
[4] = tested on: Listeria monocytogenes; assay: Antibacterial activity against Listeria monocytogenes ATCC 19115 measured after overnight incubation by broth double-dilution method
Outline: (§2)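 MIC by broth double-dilution in Mueller-Hinton medium. Re-testing at the time-kill inoculum used 1×10^6 CFU/mL.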

[5] = tested on: Klebsiella pneumoniae; assay: Antibacterial activity against Klebsiella pneumoniae ATCC 27736 measured after overnight incubation by broth double-dilution method; outline: as §1
[6] = tested on: Staphylococcus aureus; assay: Bacteriostatic activity against methicillin-resistant Staphylococcus aureus S22 at MIC measured up to 3 to 6 hrs by time kill analysis
[7] = tested on: Staphylococcus aureus; assay: Bacteriostatic activity against methicillin-resistant Staphylococcus aureus S22 at 0.5 times MIC measured up to 3 to 6 hrs by time kill analysis
[8] = tested on: Staphylococcus aureus; assay: Antibacterial activity against methicillin-resistant Staphylococcus aureus S22 measured after overnight incubation by broth double-dilution method; outline: as §1
[9] = tested on: Enterococcus faecium; assay: Antibacterial activity against Enterococcus faecium BM4105-RF measured after overnight incubation by broth double-dilution method; outline: as §1
[10] = tested on: Staphylococcus aureus; assay: Antibacterial activity against methicillin-resistant Staphylococcus aureus NRS4 measured after overnight incubation by broth double-dilution method; outline: as §1
[11] = tested on: Staphylococcus aureus; assay: Antibacterial activity against methicillin-resistant Staphylococcus aureus C19 measured after overnight incubation by broth double-dilution method; outline: as §1
[12] = tested on: Staphylococcus aureus; assay: Antibacterial activity against methicillin-resistant Staphylococcus aureus ATCC 33591 measured after overnight incubation by broth double-dilution method; outline: as §1
[13] = tested on: Staphylococcus aureus; assay: Antibacterial activity against methicillin-resistant Staphylococcus aureus G12 measured after overnight incubation by broth double-dilution method; outline: as §1
[14] = tested on: Staphylococcus epidermidis; assay: Antibacterial activity against Staphylococcus epidermidis ATCC 12228 measured after overnight incubation by broth double-dilution method; outline: as §2
[15] = tested on: Salmonella enterica; assay: Antibacterial activity against Salmonella enterica ATCC 14028 measured after overnight incubation by broth double-dilution method; outline: as §2
[16] = tested on: Staphylococcus epidermidis; assay: Antibacterial activity against Staphylococcus epidermidis ATCC 35984 measured after overnight incubation by broth double-dilution method; details: RP62A; outline: as §2
[17] = tested on: Acinetobacter baumannii; assay: Antibacterial activity against Acinetobacter baumannii ATCC 19606 measured after overnight incubation by broth double-dilution method; outline: as §2
[18] = tested on: Staphylococcus aureus; assay: Antibacterial activity against methicillin-resistant Staphylococcus aureus C16 measured after overnight incubation by broth double-dilution method; outline: as §1
[19] = tested on: Staphylococcus aureus; assay: Antibacterial activity against methicillin-resistant Staphylococcus aureus NRS51 measured after overnight incubation by broth double-dilution method; outline: as §1
[20] = tested on: Staphylococcus aureus; assay: Antibacterial activity against methicillin-resistant Staphylococcus aureus G6 measured after overnight incubation by broth double-dilution method; outline: as §1
[21] = tested on: Staphylococcus aureus; assay: Antibacterial activity against methicillin-resistant Staphylococcus aureus USA300 measured after overnight incubation by broth double-dilution method; outline: as §1
[22] = tested on: Staphylococcus aureus; assay: Antibacterial activity against methicillin-resistant Staphylococcus aureus USA200 measured after overnight incubation by broth double-dilution method; outline: as §1
[23] = tested on: Staphylococcus aureus; assay: Antibacterial activity against methicillin-sensitive Staphylococcus aureus ATCC 6538 measured after overnight incubation by broth double-dilution method; outline: as §1
[24] = tested on: Staphylococcus aureus; assay: Antibacterial activity against methicillin-sensitive Staphylococcus aureus ATCC 29213 measured after overnight incubation by broth double-dilution method; outline: as §1
[25] = tested on: Staphylococcus aureus; assay: Antibacterial activity against methicillin-resistant Staphylococcus aureus G14 measured after overnight incubation by broth double-dilution method; outline: as §1
[26] = tested on: Staphylococcus aureus; assay: Antibacterial activity against methicillin-resistant Staphylococcus aureus USA600 measured after overnight incubation by broth double-dilution method; outline: as §1
[27] = tested on: Mycolicibacterium smegmatis; assay: Antibacterial activity against Mycobacterium smegmatis MC2-155 measured after overnight incubation by broth double-dilution method; details: str. MC2 155; outline: as §1
[28] = tested on: Staphylococcus aureus; assay: Antibacterial activity against methicillin-resistant Staphylococcus aureus C14 measured after overnight incubation by broth double-dilution method; outline: as §1
[29] = tested on: Enterococcus; assay: Antibacterial activity against Vancomycin-resistant Enterococcus measured after overnight incubation by broth double-dilution method; outline: as §1
[30] = tested on: Staphylococcus aureus; assay: Antibacterial activity against methicillin-resistant Staphylococcus aureus 1 measured after overnight incubation by broth double-dilution method; outline: as §1
[31] = tested on: Staphylococcus aureus; assay: Antibacterial activity against methicillin-resistant Staphylococcus aureus C7 measured after overnight incubation by broth double-dilution method; outline: as §1
[32] = tested on: Staphylococcus aureus; assay: Antibacterial activity against methicillin-resistant Staphylococcus aureus S14 measured after overnight incubation by broth double-dilution method; outline: as §1
[33] = tested on: Enterococcus faecalis; assay: Antibacterial activity against Enterococcus faecalis ATCC 29212 measured after overnight incubation by broth double-dilution method; outline: as §2
[34] = tested on: Staphylococcus aureus; assay: Antibacterial activity against methicillin-resistant Staphylococcus aureus G1 measured after overnight incubation by broth double-dilution method; outline: as §1
[35] = tested on: Staphylococcus aureus; assay: Antibacterial activity against methicillin-resistant Staphylococcus aureus BRS3 measured after overnight incubation by broth double-dilution method; outline: as §1
[36] = tested on: Staphylococcus aureus; assay: Antibacterial activity against methicillin-resistant Staphylococcus aureus S22 using 1 10^6CFU/ml measured after overnight incubation by broth double-dilution method
[37] = tested on: Staphylococcus aureus; assay: Antibacterial activity against methicillin-resistant Staphylococcus aureus 2 measured after overnight incubation by broth double-dilution method; outline: as §1
[38] = tested on: Staphylococcus aureus; assay: Antibacterial activity against methicillin-resistant Staphylococcus aureus USA100 measured after overnight incubation by broth double-dilution method; outline: as §1
[39] = tested on: Staphylococcus aureus; assay: Antibacterial activity against methicillin-resistant Staphylococcus aureus C1 measured after overnight incubation by broth double-dilution method; outline: as §1
[40] = tested on: Staphylococcus aureus; assay: Antibacterial activity against methicillin-sensitive Staphylococcus aureus ATCC 25923 measured after overnight incubation by broth double-dilution method; outline: as §1
[41] = tested on: Enterococcus faecalis; assay: Antibacterial activity against Enterococcus faecalis ATCC 49533 measured after overnight incubation by broth double-dilution method; outline: as §2
[42] = tested on: Enterobacter cloacae; assay: Antibacterial activity against Enterobacter cloacae ATCC 13047 measured after overnight incubation by broth double-dilution method; details: subsp. cloacae ATCC 13047; outline: as §1
[43] = tested on: Staphylococcus aureus; assay: Antibacterial activity against methicillin-resistant Staphylococcus aureus C2 measured after overnight incubation by broth double-dilution method; outline: as §1
[44] = tested on: Staphylococcus aureus; assay: Antibacterial activity against methicillin-resistant Staphylococcus aureus S24 measured after overnight incubation by broth double-dilution method; outline: as §1
[45] = tested on: Pseudomonas aeruginosa; assay: Antibacterial activity against Pseudomonas aeruginosa ATCC 27853 measured after overnight incubation by broth double-dilution method; outline: as §2

Q: How did the MIC [1] turn out when `NCC[C@H](O)C(=O)N[C@@H]1C[C@H](N)[C@@H](O[C@H]2O[C@H](CN)[C@@H](O)[C@H](O)[C@H]2O)[C@H](O)[C@H]1O[C@H]1O[C@H](CO)[C@@H](O)[C@H](N)[C@H]1O` [AMIKACIN] was run?
A: Its MIC is 2 µg/mL (≈ 3.42 µM).

Q: And the MIC [2]?
A: The MIC was 0.5 µg/mL (≈ 0.854 µM).

Q: And the MIC [3]?
A: The MIC was 31.3 µg/mL (≈ 53.4 µM).

Q: And the MIC [4]?
A: The MIC was 3.9 µg/mL (≈ 6.66 µM).

Q: And the MIC [5]?
A: Its MIC is 1 µg/mL (≈ 1.71 µM).

Q: And the Activity [6]?
A: Its Activity is “Active”.

Q: And the Activity [7]?
A: Its Activity is “Active”.

Q: And the MIC [8]?
A: Its MIC is 7.8 µg/mL (≈ 13.3 µM).

Q: What about the MIC [9] of the same compound?
A: Its MIC is 125 µg/mL (≈ 213 µM).

Q: And the MIC [10]?
A: The MIC was 31.3 µg/mL (≈ 53.4 µM).

Q: What about the MIC [11] of the same compound?
A: The MIC was 3.9 µg/mL (≈ 6.66 µM).

Q: What about the MIC [12] of the same compound?
A: Its MIC is 31.3 µg/mL (≈ 53.4 µM).

Q: What about the MIC [13] of the same compound?
A: Its MIC is 15.6 µg/mL (≈ 26.6 µM).

Q: And the MIC [14]?
A: The MIC was 31.3 µg/mL (≈ 53.4 µM).

Q: And the MIC [15]?
A: Its MIC is 7.8 µg/mL (≈ 13.3 µM).

Q: And the MIC [16]?
A: The MIC was 15.6 µg/mL (≈ 26.6 µM).

Q: And the MIC [17]?
A: The MIC was 7.8 µg/mL (≈ 13.3 µM).

Q: What about the MIC [18] of the same compound?
A: Its MIC is 31.3 µg/mL (≈ 53.4 µM).

Q: And the MIC [19]?
A: The MIC was 15.6 µg/mL (≈ 26.6 µM).

Q: What about the MIC [20] of the same compound?
A: The MIC was 15.6 µg/mL (≈ 26.6 µM).

Q: And the MIC [21]?
A: Its MIC is 62.5 µg/mL (≈ 107 µM).

Q: What about the MIC [22] of the same compound?
A: Its MIC is 62.5 µg/mL (≈ 107 µM).

Q: And the MIC [23]?
A: Its MIC is 2 µg/mL (≈ 3.42 µM).

Q: What about the MIC [24] of the same compound?
A: Its MIC is 62.5 µg/mL (≈ 107 µM).

Q: And the MIC [25]?
A: The MIC was 31.3 µg/mL (≈ 53.4 µM).

Q: And the MIC [26]?
A: Its MIC is 62.5 µg/mL (≈ 107 µM).

Q: And the MIC [27]?
A: Its MIC is at most 0.25 µg/mL.

Q: What about the MIC [28] of the same compound?
A: The MIC was 31.3 µg/mL (≈ 53.4 µM).

Q: What about the MIC [29] of the same compound?
A: Its MIC is 62.5 µg/mL (≈ 107 µM).

Q: What about the MIC [30] of the same compound?
A: Its MIC is 31.3 µg/mL (≈ 53.4 µM).

Q: And the MIC [31]?
A: The MIC was 7.8 µg/mL (≈ 13.3 µM).

Q: And the MIC [32]?
A: Its MIC is 7.8 µg/mL (≈ 13.3 µM).

Q: And the MIC [33]?
A: Its MIC is 125 µg/mL (≈ 213 µM).

Q: What about the MIC [34] of the same compound?
A: The MIC was 31.3 µg/mL (≈ 53.4 µM).

Q: And the MIC [35]?
A: Its MIC is 62.5 µg/mL (≈ 107 µM).

Q: And the Activity [36]?
A: The Activity was “Active”.

Q: And the MIC [37]?
A: Its MIC is 3.9 µg/mL (≈ 6.66 µM).

Q: What about the MIC [38] of the same compound?
A: Its MIC is 62.5 µg/mL (≈ 107 µM).

Q: What about the MIC [39] of the same compound?
A: The MIC was 2 µg/mL (≈ 3.42 µM).

Q: What about the MIC [40] of the same compound?
A: Its MIC is at most 0.25 µg/mL.

Q: And the MIC [41]?
A: Its MIC is over 125 µg/mL.

Q: And the MIC [42]?
A: Its MIC is 1 µg/mL (≈ 1.71 µM).

Q: What about the MIC [43] of the same compound?
A: Its MIC is 2 µg/mL (≈ 3.42 µM).

Q: And the MIC [44]?
A: Its MIC is 31.3 µg/mL (≈ 53.4 µM).

Q: And the MIC [45]?
A: The MIC was 31.3 µg/mL (≈ 53.4 µM).
